Reference: ChEMBL document CHEMBL3259693, “Multitarget drug discovery for tuberculosis and other infectious diseases” (J Med Chem, 2014)
≈ marks a conversion by molar mass, not a printed value. Calls of active or inactive are those of the source. The calls are words filed in the database; no cut-off is given here.

Legend:
[1] = system: Mycobacterium tuberculosis; assay: microbe, parasite or virus in culture; type: functional; details: ATCC 27294
[2] = system: Mycolicibacterium smegmatis; assay: microbe, parasite or virus in culture; type: functional; details: ATCC 700084
[3] = system: Bacillus subtilis; assay: Antimicrobial activity against Bacillus subtilis subsp. subtilis ATCC 6051 after 12 to 16 hrs by microbroth dilution method; type: functional, organism-based
[4] = system: Staphylococcus aureus; assay: Antimicrobial activity against methicillin-resistant Staphylococcus aureus USA300; type: functional
[5] = system: Escherichia coli; assay: microbe, parasite or virus in culture; type: functional, organism-based; details: ATCC 29425, 3 h
[6] = system: Saccharomyces cerevisiae; assay: Antimicrobial activity against Saccharomyces cerevisiae ATCC 208352 after 48 hrs by microbroth dilution method; type: functional, organism-based; details: ATCC 208352, 48 h
[7] = system: Candida albicans; assay: Antimicrobial activity against Candida albicans CAI-4; type: functional, organism-based
[8] = system: Plasmodium falciparum; assay: Antimicrobial activity against Plasmodium falciparum 3D7 by intraerythrocytic assay; type: functional, organism-based
[9] = system: MCF7; assay: Cytotoxicity against human MCF7 cells assessed as growth inhibition by MTT assay; type: cell-based
[10] = system: Mycolicibacterium smegmatis; assay: Inhibition of respiration in Mycobacterium smegmatis after 5 mins by methylene blue reduction assay in presence of NADH; type: functional, organism-based
[11] = system: Mycolicibacterium smegmatis; assay: Disruption of membrane potential in Mycobacterium smegmatis by DisC3(5) probe-based fluorescence spectrophotometry; type: functional, organism-based
[12] = Inhibition of Escherichia coli N-terminal strep-tagged MenA expressed in Escherichia coli C43 (DE3) assessed as demethylmenaquinone-3 formation after 30 mins by HPLC analysis
[13] = system: Escherichia coli; assay: Induction of collapse in deltapH in Escherichia coli inverted membrane vesicles by 31P NMR spectroscopy; type: functional, organism-based
[14] = system: Mycolicibacterium smegmatis; assay: Induction of collapse in deltapH in Mycobacterium smegmatis inverted membrane vesicles at 30 to 150 uM by 31P NMR spectroscopy; type: functional
[15] = system: Escherichia coli; assay: Ratio of IC50 for Escherichia coli ATCC 29425 in presence of 10% fetal bovine serum to IC50 for Escherichia coli ATCC 29425; type: functional
Outline: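 E. coli broth microdilution in LB. Culture was grown to OD600 ~0.4, diluted 500-fold, and exposed to compound from 0.3 mM, 2× serially diluted to 292 nM. Plates ran 3 h at 37 °C with or without 10% FBS. Viability was read by MTT at 570 nm, and IC50 was obtained by non-linear regression.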

[16] = Inhibition of Mycobacterium smegmatis MenA; parameters: species or system Mycolicibacterium smegmatis
[17] = Inhibition of Mycobacterium smegmatis MenG using radiolabeled S-adenosylmethionine as substrate after 1 hr by liquid scintillation counting analysis; parameters: species or system Mycolicibacterium smegmatis
[18] = target: T1, 4,4'-diapophytoene synthase (Staphylococcus aureus, UniProt A9JQL9); assay: Inhibition of Staphylococcus aureus CrtM
T1 sequence (A9JQL9 whole entry): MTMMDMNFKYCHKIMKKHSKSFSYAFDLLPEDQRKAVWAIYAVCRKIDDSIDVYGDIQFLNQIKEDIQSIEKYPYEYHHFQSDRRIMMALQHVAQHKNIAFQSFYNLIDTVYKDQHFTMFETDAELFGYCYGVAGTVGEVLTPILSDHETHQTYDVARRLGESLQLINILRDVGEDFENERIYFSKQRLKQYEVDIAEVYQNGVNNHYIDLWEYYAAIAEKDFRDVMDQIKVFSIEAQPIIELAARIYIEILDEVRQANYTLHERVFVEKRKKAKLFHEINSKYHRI

[19] = target: T2, Squalene synthase (Homo sapiens, UniProt P37268); assay: Inhibition of human SQS
T2 sequence (P37268 whole entry): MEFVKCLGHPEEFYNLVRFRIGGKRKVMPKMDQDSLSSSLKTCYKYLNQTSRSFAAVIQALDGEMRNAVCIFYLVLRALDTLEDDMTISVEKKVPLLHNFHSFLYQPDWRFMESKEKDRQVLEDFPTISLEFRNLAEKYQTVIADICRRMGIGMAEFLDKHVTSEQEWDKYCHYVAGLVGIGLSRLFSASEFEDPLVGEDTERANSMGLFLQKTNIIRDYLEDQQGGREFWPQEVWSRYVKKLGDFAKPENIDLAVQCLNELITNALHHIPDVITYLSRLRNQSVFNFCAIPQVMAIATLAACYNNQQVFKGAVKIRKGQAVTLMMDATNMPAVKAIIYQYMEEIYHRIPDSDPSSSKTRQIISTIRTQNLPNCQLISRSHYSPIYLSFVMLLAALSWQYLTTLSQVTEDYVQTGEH

[20] = system: Mycobacterium tuberculosis; assay: Antimicrobial activity against Mycobacterium tuberculosis after 7 to 21 days by microdilution method; type: functional
[21] = system: Mycolicibacterium smegmatis; assay: Antimicrobial activity against Mycobacterium smegmatis after 10 hrs; type: functional
[22] = Therapeutic index, ratio of IC50 for human MCF7 cells to IC50 for Plasmodium falciparum 3D7; type: cell-based; details: MCF7 cells versus Plasmodium falciparum 3D7, read-out: Ratio IC50
[23] = Therapeutic index, ratio of IC50 for human MCF7 cells to MIC for Mycobacterium tuberculosis ATCC 27294; type: cell-based; details: MCF7 cells versus Mycobacterium tuberculosis ATCC 27294, read-out: TI
[24] = system: Mycolicibacterium smegmatis; details: at 40 to 120 µM

Row | SMILES | MIC [1] [µM] | MIC [2] [µM] | IC50 [3] [µM] | MIC [4] [µM] | IC50 [5] [µM] | IC50 [6] [µM] | IC50 [7] [µM] | IC50 [8] [µM] | IC50 [9] [µM] | IC50 [10] [µM] | IC50 [11] [µM] | IC50 [12] [µM] | IC50 [13] [µM] | other results
1 | CC(C)=CCC/C(C)=C/CNCCCOC1C2CC3CC(C2)CC1C3 (stereo unspecified) | 4.6 (≈ 1.59 µg/mL) | 18 (≈ 6.22 µg/mL) | 8.7 | 23 (≈ 7.95 µg/mL) | 6.7 | 7.8 | 19 | 2.4 | 9.8 | 4.8 | 50 | 1.9 | 1.1 | –
2 | CO[C@@H]1C[C@@H](C[C@H]2CC[C@H](C)[C@H]([C@@H](C)C(=O)O)O2)O[C@]2(O[C@](C)([C@H]3CC[C@@](C)([C@@H]4O[C@@H]([C@H]5O[C@@](O)(CO)[C@H](C)C[C@@H]5C)C[C@@H]4C)O3)C[C@H]2C)[C@@H]1C | – | – | – | – | – | – | – | – | – | – | – | – | – | Activity [14]: Active
3 | CC(C)=CCC/C(C)=C/CNCCO[C@@H]1C[C@@H]2CC[C@@]1(C)C2(C)C | 0.15 (≈ 0.05 µg/mL) | 4.8 (≈ 1.6 µg/mL) | 5.4 | 24 (≈ 8.01 µg/mL) | 36 | 2.7 | 19 | – | 3.9 | 0.3 | 44 | 3.2 | 0.8 | Ratio IC50 [15]: 1.6; IC50 [16]: 8 µM; IC50 [17]: 5.7 µM; EC50 [11]: 15 µg/mL (≈ 45 µM); Activity [14]: Active
4 | CC(C)=CCC/C(C)=C/COCCNC1C2CC3CC(C2)CC1C3 (stereo unspecified) | 0.57 (≈ 0.189 µg/mL) | 19 (≈ 6.3 µg/mL) | – | – | 13 | – | – | 2.8 | 338 | 36 | 78 | 1.8 | 1 | IC50 [18]: 100 µM; IC50 [19]: 100 µM
5 | CC(C)=CCC/C(C)=C/COCCOC1C2CC3CC(C2)CC1C3 (stereo unspecified) | – | 150 (≈ 49.9 µg/mL) | – | – | – | – | – | 24 | 220 | 600 | 150 | 4.2 | 15 | –
6 | CC(C)=CCC/C(C)=C/C[N+](C)(C)CCOC1C2CC3CC(C2)CC1C3 (stereo unspecified) | 1.6 | 24 | 8.6 | 16 | 76 | 31 | 37 | 0.16 | 6.5 | 0.5 | 51 | 1 | 18 | –
7 | N#CC(C#N)=NNc1cccc(Cl)c1 | – | – | – | – | – | – | – | – | – | – | – | – | – | Activity [14]: Active
8 | CC(C)[C@@H]1NC(=O)[C@H](C)OC(=O)[C@@H](C(C)C)NC(=O)[C@@H](C(C)C)OC(=O)[C@H](C(C)C)NC(=O)[C@H](C)OC(=O)[C@@H](C(C)C)NC(=O)[C@@H](C(C)C)OC(=O)[C@H](C(C)C)NC(=O)[C@H](C)OC(=O)[C@@H](C(C)C)NC(=O)[C@@H](C(C)C)OC1=O | – | – | – | – | – | – | – | – | – | – | – | – | – | Activity [14]: inactive
9 | CC(C)=CCC/C(C)=C/COCC(=O)NC1C2CC3CC(C2)CC1C3 (stereo unspecified) | 34 (≈ 11.7 µg/mL) | 72 (≈ 24.9 µg/mL) | 49 | – | – | – | – | 11 | 27 | 280 | 150 | 16 | 7.4 | –
10 | CC[C@@H](CO)NCCN[C@@H](CC)CO [ETHAMBUTOL] | – | – | – | – | – | – | – | – | – | – | – | – | – | MIC [20]: 9.8 µM (≈ 2 µg/mL); MIC [21]: 4.9 µM (≈ 1 µg/mL)
11 | CC(C)=CCC/C(C)=C/CNCCOC(C)(C)C | 24 (≈ 6.08 µg/mL) | 198 (≈ 50.2 µg/mL) | – | – | – | 174 | – | 13 | 178 | 9500 | 150 | 4.6 | 4.7 | –
12 | CC(C)=CCC/C(C)=C/CNC(=O)COC1C2CC3CC(C2)CC1C3 (stereo unspecified) | 2.2 (≈ 0.76 µg/mL) | 18 (≈ 6.22 µg/mL) | – | – | – | – | – | 18 | 35 | 330 | 150 | 5.8 | 12 | –
13 | CC(C)=CCC/C(C)=C/CNCCOc1ccccc1 | 23 (≈ 6.29 µg/mL) | 44 (≈ 12 µg/mL) | 62 | 117 (≈ 32 µg/mL) | 220 | 11 | 74 | 51 | 23 | 2500 | – | 4.6 | – | –
14 | CC(C)=CCC/C(C)=C/CNCCOC1C2CC3CC(C2)CC1C3 (stereo unspecified) | 0.06 (≈ 0.0199 µg/mL) | 4.8 (≈ 1.59 µg/mL) | 48 | 24 (≈ 7.96 µg/mL) | 8.5 | 5.4 | 36 | 2.4 | 30 | 0.5 | 31 | 0.4 | 0.8 | selectivity ratio [22]: 40; Ratio IC50 [15]: 1.6; IC50 [18]: 100 µM; IC50 [19]: 100 µM; IC50 [16]: 4 µM; IC50 [17]: 15 µM; selectivity ratio [23]: 900; inhibition [24]: Active
15 | CC(C)=CCC/C(C)=C/CNCCOc1cccc2ccccc12 | 19 (≈ 6.15 µg/mL) | 37 (≈ 12 µg/mL) | 7.4 | 25 (≈ 8.09 µg/mL) | 46 | 11 | 37 | – | 22 | 140 | 130 | 3.3 | 7.1 | –
